PubChem BioAssay AID743214 (The Scripps Research Institute Molecular Screening Center, 2013)
The whole screen tested about 2,100 compounds, of which about 10 (0.5%) were called active. These entries were drawn from the full list. A number with no mark means an inactive call.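 How the source made its calls: active means mean triplicate inhibition above the solvent-only control wells' mean plus 3 SD (cut at about 12% in these data); inactive means the rest.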

biological target: Disintegrin and metalloproteinase domain-containing protein 17 (Homo sapiens) (UniProt P78536); assay: inhibition of ADAM17 peptide cleavage – biochemical, QFRET, high throughput, counter-screen for ADAM10 exosite inhibitor project (AID 743214); details: EDANS fluorescence, at 6.95 µM, active compounds read high;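 further: 0% = DMSO wells and 100% = marimastat wells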
Sequence (P78536 215-824 limits assumed): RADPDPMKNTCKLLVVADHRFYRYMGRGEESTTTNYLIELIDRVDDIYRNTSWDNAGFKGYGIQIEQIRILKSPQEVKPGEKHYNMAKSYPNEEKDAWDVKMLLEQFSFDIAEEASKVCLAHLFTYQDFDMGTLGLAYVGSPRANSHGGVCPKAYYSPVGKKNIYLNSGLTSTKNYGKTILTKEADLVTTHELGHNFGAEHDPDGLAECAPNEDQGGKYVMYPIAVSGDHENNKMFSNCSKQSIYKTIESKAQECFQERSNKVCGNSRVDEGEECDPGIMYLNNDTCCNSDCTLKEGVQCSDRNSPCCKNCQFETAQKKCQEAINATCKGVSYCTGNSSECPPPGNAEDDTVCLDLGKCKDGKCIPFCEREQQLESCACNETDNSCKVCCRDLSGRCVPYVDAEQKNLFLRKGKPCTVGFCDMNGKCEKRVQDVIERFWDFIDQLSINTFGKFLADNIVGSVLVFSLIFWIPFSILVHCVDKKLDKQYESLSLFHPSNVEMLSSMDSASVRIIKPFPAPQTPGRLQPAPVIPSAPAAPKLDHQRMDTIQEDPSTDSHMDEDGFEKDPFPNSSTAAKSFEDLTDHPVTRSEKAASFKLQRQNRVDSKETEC
Summary of the method: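 Read-out: percent inhibition scaled between DMSO and 1 µM marimastat wells; System: ADAM17 enzyme, quenched-FRET peptide cleavage; Quantity: ADAM17 added as 2X stock of 20 nM; Also added: DM2 peptide substrate; Incubation: 30 min compound–enzyme preincubation, then 3 h reaction, both 25 °C; Technique: fluorescence at ex 359 / em 460 nm.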

**Q.** How did the inhibition turn out when `Cn1c(CNc2nc(-c3ccccc3)cs2)nnc1SCC(=O)c1ccccc1` was run?
**A.** 0.06%

**Q.** `COc1ccc(C(CCN(Cc2ccc(OC)c(OC)c2)C(=O)CCl)c2ccccc2)cc1` (stereo unspecified) was tested. Which inhibition did it give?
**A.** 1.03%

**Q.** For `CCOc1cc(/C=N/NC(=O)c2cc(-c3ccccc3)nc3ccccc23)ccc1O`, which inhibition is on record?
**A.** 4.94%

**Q.** `O=C(CSC1=NCCS1)Nc1nc(-c2ccccc2)cs1` was tested. Which inhibition did it give?
**A.** 0.66%

**Q.** Which inhibition does the source give for `COc1ccc(OCCCn2cccc2/C=C2/C(=N)N3OC(C)=CC3=NC2=O)cc1` here?
**A.** 0.03%

**Q.** `Cc1ccc(/C=N/NC(=O)CSc2nc3ccccc3o2)cc1` was tested. Which inhibition did it give?
**A.** 0.11%

**Q.** For `COc1cc(/C=C2/SC(=S)N(Cc3ccccc3)C2=O)cc(OC)c1O`, which inhibition is on record?
**A.** 3.03%

**Q.** With `CN(C)S(=O)(=O)c1cccc(NC(=O)COC(=O)C2(c3ccccc3F)CCCC2)c1` as the compound, how does the inhibition read?
**A.** 0.96%

**Q.** `N/C(Cc1ccc([N+](=O)[O-])cc1)=N\OC(=O)COc1ccc2ccccc2c1` was tested. Which inhibition did it give?
**A.** 1.74%

**Q.** Which inhibition does the source give for `O=C1NC(Nc2nc3ccccc3s2)(C(F)(F)F)C(=O)N1C1CCCCC1` (stereo unspecified) here?
**A.** 0.94%

**Q.** `COc1cc(C2CC(=O)N3CN(Cc4ccccc4)CSC3=C2C#N)ccc1OCc1ccccc1` (stereo unspecified) was tested. Which inhibition did it give?
**A.** 2.1%

**Q.** For `O=C(OCc1ccc(-c2ccccc2)cc1)c1cccc(O)c1`, which inhibition is on record?
**A.** 4.02%

**Q.** With `COC(=O)[C@@]12C[C@@H](CC(=O)NCCCCc3ccccc3)C(=O)N(CCc3ccc(OC)c(OC)c3)C1=CCC(C)(C)C2` as the compound, how does the inhibition read?
**A.** 0.87%

**Q.** With `COc1cc(Cl)c(S(=O)(=O)N2CCN(Cc3ccc4c(c3)OCO4)CC2)cc1Cl` as the compound, how does the inhibition read?
**A.** 1.24%

**Q.** How did the inhibition turn out when `CCOc1ccc(Nc2oc(Cc3ccccc3)nc2C#N)cc1` was run?
**A.** 1.58%

**Q.** For `CCOc1ccc(Br)cc1S(=O)(=O)Nc1ccc(C(=O)OC(C)C(=O)N(C)c2ccccc2)cc1` (stereo unspecified), which inhibition is on record?
**A.** 2.71%

**Q.** How did the inhibition turn out when `C=CCC[C@@H](Cc1ccc(F)cc1)C(=O)O[C@H](CNC(=O)[C@H](CC=C)CC(=O)N(CCO)Cc1ccccc1)c1ccccc1` was run?
**A.** 3.84%

**Q.** For `O=C(Cc1ccc(Cl)c(Cl)c1)Nc1ccc(SC(F)F)cc1`, which inhibition is on record?
**A.** 2.25%

**Q.** With `CC(C)(C)c1ccc(S(=O)(=O)NCC2CCN(C(=O)C(=O)c3cc4ccccc4o3)CC2)cc1` as the compound, how does the inhibition read?
**A.** 1.76%

**Q.** How did the inhibition turn out when `COc1ccc(Cl)cc1NC(=O)COC(=O)C(CC(C)C)N1C(=O)C2CC=CCC2C1=O` (stereo unspecified) was run?
**A.** 0.79%

**Q.** Which inhibition does the source give for `CC(C)(C)c1ccc(C(=O)Nc2cc(Cl)c(Br)cc2C(=O)O)cc1` here?
**A.** 0.16%

**Q.** How did the inhibition turn out when `CCCCCc1c(-c2ccc(OC)c(OC)c2)ncn1CCc1ccccc1OC` was run?
**A.** 1.69%

**Q.** For `Cc1ccc(NS(=O)(=O)c2ccc(C)c(NC(=O)COc3ccc4ccccc4c3)c2)c(C)c1`, which inhibition is on record?
**A.** 4.43%

**Q.** `COc1ccc(NS(=O)(=O)c2ccc(C)c(C(=O)NNC(=O)c3csc(N4CCOCC4)n3)c2)cc1` was tested. Which inhibition did it give?
**A.** 1.55%

**Q.** With `O=C(COC(=O)CCCSc1nc2ccccc2[nH]1)Nc1ccc(Oc2ccccc2)cc1` as the compound, how does the inhibition read?
**A.** 3.79%

**Q.** How did the inhibition turn out when `Cc1cccc(CCNS(=O)(=O)c2ccc(S(=O)(=O)NC3CCCC3)cc2)c1` was run?
**A.** -0.14%

**Q.** With `O=C(CSCc1ccc(Br)cc1)Nc1ccc(S(=O)(=O)N2CCCCCC2)cc1` as the compound, how does the inhibition read?
**A.** 3.71%

**Q.** For `O=Cc1cn(CCOc2ccc(F)cc2)c2ccccc12`, which inhibition is on record?
**A.** -0.11%

**Q.** With `O=C(Nc1cccc(S(=O)(=O)Nc2ccc(Cl)cc2)c1)c1ccc2c(c1)OCCO2` as the compound, how does the inhibition read?
**A.** 2.96%

**Q.** `COc1cccc(NC(=O)CN2CCN(c3nc(-c4cccc(OC)c4)cs3)CC2)c1` was tested. Which inhibition did it give?
**A.** 2.32%

**Q.** `Cc1ccc(NC(=O)c2nc[nH]c2C(=O)N[C@@H](CCCCNC(=O)OC(C)(C)C)C(=O)OC(C)(C)C)cc1` was tested. Which inhibition did it give?
**A.** 3.32%

**Q.** Which inhibition does the source give for `S=c1[nH]cc(-c2ccc(Cl)cc2)n1-c1ccccc1` here?
**A.** 0.72%

**Q.** Which inhibition does the source give for `CCC1(C)Cc2c(sc3nnn(CC(=O)Nc4ccc(Cl)cc4)c(=O)c23)CO1` (stereo unspecified) here?
**A.** 1.24%

**Q.** How did the inhibition turn out when `CC(C)(C)N1C(=O)[C@H]2[C@@H](c3ccc(Br)cc3)N3C(=O)N(c4cccc(Cl)c4)C(=O)[C@@]3(C)[C@H]2C1=O` was run?
**A.** 0.76%

**Q.** `Cc1ccc(S(=O)(=O)N(CC(=O)Nc2cccnc2)c2ccc(Br)cc2)cc1` was tested. Which inhibition did it give?
**A.** 0.35%

**Q.** Which inhibition does the source give for `O=C(NCCc1ccc(Cl)cc1Cl)c1cc([N+](=O)[O-])c[nH]c1=O` here?
**A.** 0.13%

**Q.** How did the inhibition turn out when `O=S(=O)(c1cccc(S(=O)(=O)N2CCC(n3nnc4ccccc43)CC2)c1)N1CCCCC1` was run?
**A.** 0.16%

**Q.** For `C#CCN(C[C@H]1[C@H](OC(=O)NC2CCCC2)[C@H](OC(=O)NC2CCCC2)C[C@H]2C(=O)N(c3ccccc3)C(=O)[C@@H]12)S(=O)(=O)c1ccc(C)cc1`, which inhibition is on record?
**A.** 1.32%

**Q.** With `COc1ccc([C@@H]2[C@@H]3C(=O)N(C(C)(C)C)C(=O)[C@@H]3[C@]3(Cc4ccccc4)C(=O)N(c4cccc(Br)c4)C(=O)N23)cc1` as the compound, how does the inhibition read?
**A.** 2.34%

**Q.** For `O=C(CC(O)(C(F)(F)F)C(F)(F)F)Nc1ccc(Cl)c(Cl)c1`, which inhibition is on record?
**A.** 1.21%

**Q.** Which inhibition does the source give for `O=S(=O)(c1ccccc1)N(Cc1cccc(F)c1)c1ccccc1` here?
**A.** 0.96%

**Q.** With `C=C(C)COc1ccc(-c2n[nH]c(C)c2-c2ccccc2)c(O)c1` as the compound, how does the inhibition read?
**A.** 3.15%

**Q.** How did the inhibition turn out when `COc1ccc(C(N)c2csc(NC(=O)Nc3cccc(C(F)(F)F)c3)n2)cc1` (stereo unspecified) was run?
**A.** 1.65%

**Q.** How did the inhibition turn out when `COC(=O)C1NN=C(C(=O)c2ccc(Br)cc2)C1c1cccc(Br)c1` (stereo unspecified) was run?
**A.** 1.16%

**Q.** With `CCC(C(=O)OCC(=O)Nc1ccccc1-c1ccccc1)c1ccccc1` (stereo unspecified) as the compound, how does the inhibition read?
**A.** 1.36%

**Q.** `COc1cccc(C2CC(c3ccccc3)=NN2S(=O)(=O)c2ccccc2)c1OC` (stereo unspecified) was tested. Which inhibition did it give?
**A.** 1.14%

**Q.** For `Cc1ccc(S(=O)(=O)N2CCN(C(=O)COC(=O)c3c(C)cc(C)cc3C)CC2)c(C)c1`, which inhibition is on record?
**A.** 1.25%

**Q.** With `CC(N=Cc1nc(-c2ccccc2)oc1O)c1ccccc1` (stereo unspecified) as the compound, how does the inhibition read?
**A.** 1.57%

**Q.** For `Cc1cccc(C2c3[nH]c4ccccc4c3CCN2C(=O)c2cc(-c3cccn3C)n[nH]2)n1` (stereo unspecified), which inhibition is on record?
**A.** 2.55%

**Q.** How did the inhibition turn out when `COc1ccc([C@H]2CC(=O)C=C(c3ccc(OC(F)(F)F)cc3)C2)cc1OC` was run?
**A.** 0.8%

**Q.** `O=C(CC1SC(=Nc2ccccc2)N(Cc2ccccn2)C1=O)Nc1cccc(Cl)c1` (stereo unspecified) was tested. Which inhibition did it give?
**A.** 2.48%
